From paper PMC6868880 (ACS Omega, 2019)
Values after ≈ are worked out from the molar mass of the structure shown. Where two headings read alike, the source gives them in different places. Where no end group is shown, it is not given here.

Tests used:
[1] = system: Trichophyton rubrum; assay: MIC, filamentous fungi, Trichophyton rubrum; assay type: cell-based; details: ATCC28189, read-out: MIC Tr
Outline: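 T. rubrum ATCC 28189 was grown on potato dextrose agar, and inocula were prepared in RPMI 1640 medium. MIC was determined following CLSI M38-A2 for filamentous fungi.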

[2] = system: Escherichia coli; assay: MIC determination against bacteria; assay type: cell-based; details: read-out: MIC Ec
[3] = system: Candida albicans; details: cited from earlier work
[4] = system: Candida albicans; assay: MIC, broth microdilution, Candida albicans; assay type: cell-based; details: Table 5; CLSI M27-A3 with modifications, Lambert–Pearson plot; ATCC 24433
Outline: (§1)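 Yeasts were precultured in liquid YPD at 37 °C, 70 rpm, for 24 hours. MIC was determined by CLSI M27-A3 broth microdilution, modified for turbidimetric detection. The assay used MOPS-buffered RPMI 1640 without sodium bicarbonate, with cell density read at 600 nm. MIC was derived from a Lambert–Pearson plot of cell density.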

[5] = system: Candida parapsilosis; assay: MIC, broth microdilution, Candida parapsilosis; assay type: cell-based; details: Table 5; CLSI M27-A3 with modifications, Lambert–Pearson plot; ATCC 22019
Outline: as §1

[6] = system: Candida auris; assay: MIC, broth microdilution, Candida auris; assay type: cell-based; details: Table 5; CLSI M27-A3 with modifications, Lambert–Pearson plot; DSMZ-No. 21092
Outline: as §1

[7] = system: Listeria monocytogenes; assay: MIC determination, Listeria monocytogenes; assay type: cell-based; details: Table 5; Mueller Hinton broth, CLSI M7A9 with modifications, triplicate; ATCC BAA-679/EGD-e
Outline: (§2)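 Bacteria pre-cultured overnight at 37 °C/5% CO2 in culture medium as inoculum. MIC of test peptides determined by broth dilution in Mueller Hinton broth following CLSI M7A9 with modifications for bacteria. All tests run in triplicate.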

[8] = system: Pseudomonas aeruginosa; assay: MIC determination, Pseudomonas aeruginosa; assay type: cell-based; details: Table 5; Mueller Hinton broth, CLSI M7A9 with modifications, triplicate; ATCC 27853
Outline: as §2

[9] = system: human erythrocytes; details: cited from earlier work
[10] = system: rabbit erythrocytes; details: cited from earlier work
[11] = system: mammalian cell line; details: in vitro; cited from earlier work

C[C@@H]1[C@H](O)[C@@H](C)/C=C/C=C/C=C/C=C/C=C/C=C/C=C/[C@H](O[C@@H]2O[C@H](C)[C@@H](O)[C@H](N)[C@@H]2O)C[C@@H]2O[C@](O)(C[C@@H](O)C[C@@H](O)[C@H](O)CC[C@@H](O)C[C@@H](O)CC(=O)O[C@H]1C)C[C@H](O)[C@H]2C(=O)O [amphotericin B]
MIC [1]: 0.125 µg/mL (≈ 0.135 µM)

CC1(C)S[C@@H]2[C@H](NC(=O)[C@H](N)c3ccccc3)C(=O)N2[C@H]1C(=O)O [ampicillin]
MIC [2]: 0.195 µg/mL (≈ 0.559 µM)

OC(Cn1cncn1)(Cn1cncn1)c1ccc(F)cc1F [fluconazole]
MIC ([3]; against Candida albicans): 8 to 16 µg/mL

SRSELIVHQRLF-NH2 [Cm-p5]
MIC C. albicans [4]: 10 µg/mL | MIC C. parapsilosis [5]: 32 µg/mL | MIC C. auris [6]: 11 µg/mL | MIC Listeria monocytogenes [7]: >100 µg/mL | MIC Pseudomonas aeruginosa [8]: >100 µg/mL | MIC ([3]; against C. albicans, native peptide): 10 µg/mL | fungistatic action, concentration range ([3]; against Candida albicans): 10 to 40 µg/mL | hemolytic activity [9]: nonhemolytic | hemolytic activity [10]: nonhemolytic | toxicity against a mammalian cell line [11]: did not exhibit any toxicity
